Reference: ChEMBL document CHEMBL3526133, “Identifying a selective substrate and inhibitor pair for the evaluation of CYP2J2 activity” (Drug Metab Dispos, 2012)

Legend:
[1] = Retention time in potassium phosphate buffer treated with amiodarone hydrochloride at 30 uM by HPLC analysis; type: physicochemical
Cytochrome P450 2J2 [2] = target: T1, Cytochrome P450 2J2 (Homo sapiens, UniProt P51589); assay: Drug metabolism assessed as recombinant CYP2J2 (unknown origin)-mediated compound formation treated with amiodarone at 1 uM after 5 to 45 mins by LC-MS/MS analysis; type: ADME; conditions: recombinant enzyme
T1 sequence (P51589 whole entry): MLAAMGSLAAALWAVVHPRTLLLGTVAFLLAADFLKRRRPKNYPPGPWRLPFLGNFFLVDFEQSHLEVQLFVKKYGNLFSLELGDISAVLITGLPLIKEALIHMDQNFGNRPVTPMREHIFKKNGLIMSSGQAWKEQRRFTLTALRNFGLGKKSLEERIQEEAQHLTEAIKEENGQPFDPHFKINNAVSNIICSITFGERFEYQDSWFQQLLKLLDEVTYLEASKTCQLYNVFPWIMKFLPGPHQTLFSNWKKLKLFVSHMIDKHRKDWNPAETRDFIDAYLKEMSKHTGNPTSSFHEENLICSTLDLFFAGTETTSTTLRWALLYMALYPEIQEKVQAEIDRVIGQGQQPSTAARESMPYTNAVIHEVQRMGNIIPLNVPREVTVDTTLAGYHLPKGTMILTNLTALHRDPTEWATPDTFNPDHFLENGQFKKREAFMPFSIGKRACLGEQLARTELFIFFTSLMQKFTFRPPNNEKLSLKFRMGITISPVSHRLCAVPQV
Method in brief: (§1)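 Preincubated, then started with NADPH-regenerating system (1 mM NADPH final). Aliquots taken at 0, 5, 10, 20, 30, 45 min and quenched in acetonitrile with internal standard. No-NADPH controls included. Products measured by LC-MS/MS.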

Cytochrome P450 2J2 [3] = target: T1, Cytochrome P450 2J2; assay: Drug metabolism in human liver microsomes assessed as CYP2J2-mediated compound formation treated with amiodarone at 1 uM after 5 to 45 mins by LC-MS/MS analysis; type: ADME
Cytochrome P450 3A4 = Cytochrome P450 3A4 (Homo sapiens, UniProt P08684); assay: Drug metabolism assessed as recombinant CYP3A4 (unknown origin)-mediated compound formation treated with amiodarone at 1 uM after 5 to 45 mins by LC-MS/MS analysis; type: ADME; conditions: recombinant enzyme; method in brief: as §1
Cytochrome P450 1A2 = target: T2, Cytochrome P450 1A2 (Homo sapiens, UniProt P05177)
T2 sequence (P05177 whole entry): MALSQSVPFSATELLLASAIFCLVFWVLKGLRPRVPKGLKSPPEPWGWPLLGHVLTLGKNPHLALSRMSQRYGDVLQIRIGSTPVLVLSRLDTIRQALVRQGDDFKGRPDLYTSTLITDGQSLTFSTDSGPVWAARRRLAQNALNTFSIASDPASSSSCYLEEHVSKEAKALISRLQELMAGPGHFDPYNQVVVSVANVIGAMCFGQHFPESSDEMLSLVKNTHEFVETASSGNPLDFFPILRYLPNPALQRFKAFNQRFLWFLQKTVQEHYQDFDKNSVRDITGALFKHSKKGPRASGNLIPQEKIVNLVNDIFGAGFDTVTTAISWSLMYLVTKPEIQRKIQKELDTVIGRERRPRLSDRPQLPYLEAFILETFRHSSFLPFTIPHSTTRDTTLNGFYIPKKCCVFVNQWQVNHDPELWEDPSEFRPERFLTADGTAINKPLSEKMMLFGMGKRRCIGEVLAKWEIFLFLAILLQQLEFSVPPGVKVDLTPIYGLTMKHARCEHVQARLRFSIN

Cytochrome P450 2J2 [4] = target: T1, Cytochrome P450 2J2; assay: Drug metabolism in human liver microsomes assessed as CYP2J2-mediated astemizole O-demethylation measured per pmol protein at 0.3 uM after 5 mins by LC-MS/MS analysis; type: ADME
Cytochrome P450 2D6 = Cytochrome P450 2D6 (Homo sapiens, UniProt P10635)
CYP2J2 [5] = target: T3, CYP2J2 (Homo sapiens, UniProt P51589); assay: in vitro
T3 sequence (P51589 whole entry): T1 sequence (P51589 whole entry)

Cytochrome P450 2C9 = Cytochrome P450 2C9 (Homo sapiens, UniProt P11712)
Cytochrome P450 2C8 = target: T4, Cytochrome P450 2C8 (Homo sapiens, UniProt P10632)
T4 sequence (P10632 whole entry): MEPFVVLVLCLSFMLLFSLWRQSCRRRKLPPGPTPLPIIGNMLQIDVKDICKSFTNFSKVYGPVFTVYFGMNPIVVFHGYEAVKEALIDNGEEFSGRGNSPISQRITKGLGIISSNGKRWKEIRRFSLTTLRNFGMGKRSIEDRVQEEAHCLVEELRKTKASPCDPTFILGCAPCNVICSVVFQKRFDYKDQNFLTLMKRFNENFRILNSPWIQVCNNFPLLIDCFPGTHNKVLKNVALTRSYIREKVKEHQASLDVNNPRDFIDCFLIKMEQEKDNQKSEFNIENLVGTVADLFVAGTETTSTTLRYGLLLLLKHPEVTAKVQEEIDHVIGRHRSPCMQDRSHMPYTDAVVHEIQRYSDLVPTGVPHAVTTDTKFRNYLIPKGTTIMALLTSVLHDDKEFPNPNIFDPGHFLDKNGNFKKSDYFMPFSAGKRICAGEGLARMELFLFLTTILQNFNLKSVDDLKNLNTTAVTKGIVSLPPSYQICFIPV

CYP2C19 = CYP2C19 (Homo sapiens, UniProt P33261); assay: Inhibition of CYP2C19-mediated S-mephenytoin metabolite formation in human liver microsomes at 0.3 uM after 8 mins by LC-MS/MS analysis relative to control; type: ADME; conditions: probe S-mephenytoin (metabolite formation)
Method in brief: (§2)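 Pooled HLM with probe cocktail: phenacetin 10 µM, paclitaxel 5 µM, diclofenac 5 µM, S-mephenytoin 40 µM, dextromethorphan 5 µM, midazolam 2 µM. […] Preincubated 15 min, then started with NADPH-regenerating system (1 mM NADPH). Reaction run 8 min, quenched in acetonitrile with internal standard. Metabolites measured by LC-MS/MS; % inhibition given as mean ± S.D.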

Cytochrome P450 2C19 = Cytochrome P450 2C19 (Homo sapiens, UniProt P33261)
CYP1A2 = target: T5, CYP1A2 (Homo sapiens, UniProt P05177); assay: Inhibition of CYP1A2-mediated phenacetin metabolite formation in human liver microsomes at 0.3 uM after 8 mins by LC-MS/MS analysis relative to control; type: ADME; conditions: probe phenacetin (metabolite formation); method in brief: as §2
T5 sequence (P05177 whole entry): T2 sequence (P05177 whole entry)

CYP3A4 = CYP3A4 (Homo sapiens, UniProt P08684); assay: Inhibition of CYP3A4-mediated midazolam metabolite formation in human liver microsomes at 0.3 uM after 8 mins by LC-MS/MS analysis relative to control; type: ADME; conditions: probe midazolam (metabolite formation); method in brief: as §2
CYP2C9 = CYP2C9 (Homo sapiens, UniProt P11712); assay: Inhibition of CYP2C9-mediated diclofenac metabolite formation in human liver microsomes at 0.3 uM after 8 mins by LC-MS/MS analysis relative to control; type: ADME; conditions: probe diclofenac (metabolite formation); method in brief: as §2
CYP2D6 = CYP2D6 (Homo sapiens, UniProt P10635); assay: Inhibition of CYP2D6-mediated dextromethorphan metabolite formation in human liver microsomes at 0.3 uM after 8 mins by LC-MS/MS analysis relative to control; type: ADME; conditions: probe dextromethorphan (metabolite formation); method in brief: as §2
CYP2C8 [6] = target: T6, CYP2C8 (Homo sapiens, UniProt P10632); assay: Inhibition of CYP2C8-mediated paclitaxel metabolite formation in human liver microsomes at 0.3 uM after 8 mins by LC-MS/MS analysis relative to control; type: ADME; conditions: probe paclitaxel (metabolite formation); method in brief: as §2
T6 sequence (P10632 whole entry): T4 sequence (P10632 whole entry)

CYP2C8 [7] = target: T6, CYP2C8; assay: in vitro; conditions: human liver microsomes, probe paclitaxel (metabolite formation)
CYP2J2 [8] = target: T3, CYP2J2; assay: in vitro; conditions: recombinant enzyme

CYP2C19, sequence (P33261 whole entry): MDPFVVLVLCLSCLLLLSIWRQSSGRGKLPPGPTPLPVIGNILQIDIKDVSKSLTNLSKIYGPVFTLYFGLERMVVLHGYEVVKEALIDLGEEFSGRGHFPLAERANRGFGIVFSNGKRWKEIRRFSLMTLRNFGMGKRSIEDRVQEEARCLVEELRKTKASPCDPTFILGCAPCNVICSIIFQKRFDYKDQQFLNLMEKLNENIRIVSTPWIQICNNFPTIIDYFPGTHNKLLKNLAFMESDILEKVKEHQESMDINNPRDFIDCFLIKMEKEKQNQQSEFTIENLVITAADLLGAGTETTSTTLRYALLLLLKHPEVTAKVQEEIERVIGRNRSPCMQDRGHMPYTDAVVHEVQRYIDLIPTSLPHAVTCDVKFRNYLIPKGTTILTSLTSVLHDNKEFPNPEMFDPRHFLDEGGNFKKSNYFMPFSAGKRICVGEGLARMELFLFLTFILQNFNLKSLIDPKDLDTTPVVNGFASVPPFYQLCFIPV
Cytochrome P450 2C19, sequence (P33261 whole entry): as above
CYP2D6, sequence (P10635 whole entry): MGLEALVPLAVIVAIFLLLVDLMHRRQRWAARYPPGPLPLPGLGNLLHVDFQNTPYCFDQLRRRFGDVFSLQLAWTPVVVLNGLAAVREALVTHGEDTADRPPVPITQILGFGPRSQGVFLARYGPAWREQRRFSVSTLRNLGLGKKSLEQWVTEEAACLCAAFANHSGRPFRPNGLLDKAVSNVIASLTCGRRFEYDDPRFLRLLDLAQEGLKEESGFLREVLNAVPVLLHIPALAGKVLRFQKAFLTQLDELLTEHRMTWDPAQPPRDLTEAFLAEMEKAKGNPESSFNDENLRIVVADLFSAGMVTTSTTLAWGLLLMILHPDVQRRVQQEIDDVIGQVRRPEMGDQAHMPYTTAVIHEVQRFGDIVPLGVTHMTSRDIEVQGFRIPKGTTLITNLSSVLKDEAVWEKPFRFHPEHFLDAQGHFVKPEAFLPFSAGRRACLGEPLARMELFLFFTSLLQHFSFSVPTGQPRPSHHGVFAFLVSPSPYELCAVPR
Cytochrome P450 2D6, sequence (P10635 whole entry): as above
Cytochrome P450 2C9, sequence (P11712 whole entry): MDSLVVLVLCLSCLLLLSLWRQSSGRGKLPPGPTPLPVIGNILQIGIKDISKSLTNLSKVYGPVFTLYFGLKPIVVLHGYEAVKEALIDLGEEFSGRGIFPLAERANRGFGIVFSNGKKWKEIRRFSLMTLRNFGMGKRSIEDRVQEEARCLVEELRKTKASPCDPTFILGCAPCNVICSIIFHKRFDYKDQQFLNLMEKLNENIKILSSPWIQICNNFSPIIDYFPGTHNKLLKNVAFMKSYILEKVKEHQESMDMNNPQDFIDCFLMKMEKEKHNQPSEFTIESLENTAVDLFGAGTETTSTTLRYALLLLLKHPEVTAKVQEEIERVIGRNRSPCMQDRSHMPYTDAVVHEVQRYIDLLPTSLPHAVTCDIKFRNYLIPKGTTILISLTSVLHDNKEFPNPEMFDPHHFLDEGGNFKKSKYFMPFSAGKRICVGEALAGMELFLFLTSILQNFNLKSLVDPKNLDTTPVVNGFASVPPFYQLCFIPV
CYP2C9, sequence (P11712 whole entry): as above
Cytochrome P450 3A4, sequence (P08684 whole entry): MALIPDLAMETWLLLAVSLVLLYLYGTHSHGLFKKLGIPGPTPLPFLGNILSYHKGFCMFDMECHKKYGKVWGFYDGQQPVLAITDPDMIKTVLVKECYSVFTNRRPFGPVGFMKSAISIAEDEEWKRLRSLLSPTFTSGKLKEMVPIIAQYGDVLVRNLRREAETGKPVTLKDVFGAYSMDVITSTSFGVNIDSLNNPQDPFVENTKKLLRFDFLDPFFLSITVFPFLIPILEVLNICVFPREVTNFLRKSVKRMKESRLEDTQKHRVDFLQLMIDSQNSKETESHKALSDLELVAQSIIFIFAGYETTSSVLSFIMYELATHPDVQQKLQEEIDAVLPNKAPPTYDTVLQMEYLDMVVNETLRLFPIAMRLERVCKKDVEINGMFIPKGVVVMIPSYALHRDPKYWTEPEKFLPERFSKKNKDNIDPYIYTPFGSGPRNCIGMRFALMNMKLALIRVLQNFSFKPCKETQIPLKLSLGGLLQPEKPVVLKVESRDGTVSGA
CYP3A4, sequence (P08684 whole entry): as above

With CCN(CC)CCOc1c(I)cc(C(=O)c2c(CCC(C)O)oc3ccccc23)cc1I (stereo not given) the Retention_time [1] was 13.2 min, the Drug metabolism (Cytochrome P450 2J2 [2]) was “metabolite_detected” and the Drug metabolism (Cytochrome P450 2J2 [3]) was “metabolite_detected”. The Drug metabolism (Cytochrome P450 3A4) was “metabolite_detected”.
For COc1ccc(CCN2CCC(Nc3nc4ccccc4n3Cc3ccc(F)cc3)CC2)cc1 [ASTEMIZOLE], the IC50 (Cytochrome P450 1A2) was greater than 30 µM, the Drug metabolism (Cytochrome P450 2J2 [4]) was 32 pmol/min and the IC50 (Cytochrome P450 2D6) was greater than 30 µM. For the same compound, the activity at 5 min, 30 µM (CYP2J2 [5]; recombinant CYP2J2, probe terfenadine (hydroxylation)) was 8.3%, the IC50 (Cytochrome P450 2C9) was greater than 30 µM and the IC50 (Cytochrome P450 2C8) was greater than 30 µM. The inhibition at 8 min, 0.3 µM (CYP2C19) was 6%, the IC50 (Cytochrome P450 2C19) was 13.7 µM and the inhibition at 8 min, 0.3 µM (CYP1A2) was -0.6%. The inhibition at 8 min, 0.3 µM (CYP3A4) was 20.3%, the inhibition at 8 min, 0.3 µM (CYP2C9) was -2.7% and the inhibition at 8 min, 0.3 µM (CYP2D6) was 8.5%. The inhibition at 8 min, 0.3 µM (CYP2C8 [6]) was 1.1%.
Work on CCCCc1oc2ccccc2c1C(=O)c1cc(I)c(OCCN(CC)CC)c(I)c1 [AMIODARONE] yielded an inhibition at 8 min, 5 µM (CYP2C8 [7]) of 32.7%, an activity at 5 min, 30 µM (CYP2J2 [5]; recombinant enzyme) of 39% and an activity at 5 min, 30 µM (CYP2J2 [8]) of 18.7%.
